Measured values collected from several papers.
Compare with care: the assays were run in different laboratories.
Target: Macrophage-stimulating protein receptor (MST1R, Homo sapiens, UniProt Q04912)

| Structure (SMILES) | assay | conditions | measurement | value |
| --- | --- | --- | --- | --- |
| Cc1ccc(Nc2nccc(N(C)c3ccc4c(C)n(C)nc4c3)n2)cc1S(N)(=O)=O | cell-free assay | 0.3 µM | inhibition | -3% |
| O=C(NS(=O)(=O)c1ccc(NCC2CCOCC2)c([N+](=O)[O-])c1)c1ccc(N2CCN(Cc3ccc(C(F)(F)F)cc3-c3ccc(Cl)cc3)CC2)cc1Oc1cnc2[nH]ccc2c1 | cell-free assay, competition with immobilised ligand | 1 µM | remaining binding | 96% |
| CN1CC(Oc2cnc(C#N)cc2-c2ccn3nc(NC(=O)C4CC4)cc3c2)C1 | enzyme activity, inhibitor | 1 µM | inhibition | 5% |
| Cc1cc(NC(=O)c2cccc3cc(-c4cccc5[nH]nc(N)c45)ccc23)ccc1F | enzyme activity, inhibitor | 0.1 µM | activity vs control | 110% |
| Cc1cc(-n2nc(Cc3cc(F)cc(C(F)(F)F)c3)nc2C)ccc1C(N)=O | cell-free assay, competition with immobilised ligand | 1 µM | remaining binding | 100% |
| c1ccc(CNc2nc(N3CCOc4ccccc43)nc3c2CCCC3)cc1 | target engagement in cells, inhibitor, chemoproteomics | 20 mM | inhibition | -10.5% |
| COc1cc2c(Nc3ccc(Br)cc3F)ncnc2cc1OCC1CCN(C)CC1 | cell-free assay | 0.5 µM | remaining signal | 93.6% |
| Cc1[nH]c(/C=C2\C(=O)Nc3ccc(F)cc32)c(C)c1C(=O)N[C@H]1CCN(C(=O)N(C)C)C1 | enzyme activity, inhibitor | 0.1 µM | remaining activity | 93% |
| CC(=O)c1c(NS(C)(=O)=O)c2cc(-c3ccc(Cl)cc3)c(-c3ccc(Cl)cc3Cl)nc2n(C)c1=O | cell-free assay, competition with immobilised ligand | 1 µM | remaining binding | 88% |
| COc1cc(Cl)c(C(=O)N[C@@H](CN[C@H]2CC[C@@H](N)CC2)Cc2ccc(C#N)cc2)cc1-c1ccc(CN[C@H](C)c2ccc(C)cc2)o1 | enzyme activity, inhibitor | 1 µM | remaining activity | 92% |
| COc1cc(-c2cn(C3CCc4ccccc4N(CC(F)(F)F)C3=O)nn2)ccc1-n1ccc(C)n1 (stereo not shown) | cell-free assay, competition with immobilised ligand | 1 µM | remaining binding | 96% |
| O=C(Nc1cnn(-c2csc(C(=O)NC3COC3)c2)c1)Nc1ccccc1Cl | enzyme activity, inhibitor | 5 µM | remaining activity | 108% |
| CNC(=O)c1cc2c(Oc3ccc(NC(=O)C4(C(=O)Nc5ccc(F)cc5)CC4)cc3)ccnc2cc1OC | enzyme activity, inhibitor, radiometric | 1 µM | inhibition | 90% |
| Cc1cnc(NC2CCOCC2)nc1-n1cnc(C(=O)NC(CN)c2cc(F)cc(Cl)c2)c1 (stereo not shown) | enzyme activity, inhibitor, radiometric | 1 µM | remaining activity | 107% |
| CO[C@H]1CC[C@H](CNc2ccc(S(=O)(=O)NC(=O)c3ccc(N4CCN(CC5=C(c6ccc(Cl)cc6)CC(C)(C)CC5)CC4)cc3Oc3cnc4[nH]ccc4c3)cc2[N+](=O)[O-])CC1 | cell-free assay, competition with immobilised ligand | 1 µM | remaining binding | 92% |
| CNC(=O)c1cc(Oc2ccc(NC(=O)Nc3ccc(Cl)c(C(F)(F)F)c3)cc2)ccn1 | cell-free assay | 10 µM | inhibition | -5% |
| CCN(CC)CCNC(=O)c1c(C)[nH]c(/C=C2\C(=O)Nc3ccc(F)cc32)c1C | enzyme activity, inhibitor | 1 µM | remaining activity | 138% |
| Cc1sc(C(=O)NC2COC2)cc1-n1cc(NC(=O)Nc2c(F)cccc2Cl)cn1 | enzyme activity, inhibitor | 10 µM | remaining activity | 96.9% |
| CC(C)(C)c1nc2c(s1)c1nc(N)ncc1c1ccc(NS(=O)(=O)c3c(F)cccc3F)c(F)c12 | enzyme activity, inhibitor, radiometric | 1 µM | remaining activity | 116% |
| O=C(Nc1ccc(Oc2ccc(F)cc2)cc1)N1CCc2ncccc2[C@H]1c1ccc(F)cc1 | cell-free assay, competition with immobilised ligand | 1 µM | remaining binding | 98% |
| COc1cc2ncnc(Nc3ccc(Oc4ccccc4)c(C)c3C)c2cc1OC | enzyme activity, inhibitor | 1 µM | inhibition | -3% |
| Clc1ccc(Nc2nnc(Cc3ccncc3)c3ccccc23)cc1 | cell-free assay | 0.5 µM | remaining signal | 91.6% |
| CCc1ccccc1C(=O)Nc1n[nH]c2c(C)c(F)c(C3C(C#N)=C(C)N(C)C(C)=C3C#N)cc12 | cell-free assay, competition with immobilised ligand | 1 µM | remaining binding | 100% |
| CCN(CC)CCNC(=O)c1c(C)[nH]c(/C=C2\C(=O)Nc3ccc(F)cc32)c1C | cell-free assay | 0.3 µM | inhibition | -3% |
| Nc1ncnc2occ(-c3ccc(NC(=O)Nc4cc(C(F)(F)F)ccc4F)cc3)c12 | cell-free assay | 20 µM | remaining signal | 7.4% |
| O=C1NC(=O)c2cc(Nc3ccc(F)cc3)c(Nc3ccc(F)cc3)cc21 | cell-free assay | 0.5 µM | remaining signal | 100% |
| O=C(NCc1ncc(C(F)(F)F)cc1Cl)c1ccc2c(c1)C1(CCS(=O)(=O)CC1)[C@H](C1CC1)N2S(=O)(=O)c1ccc(F)cc1 | cell-free assay, competition with immobilised ligand | 1 µM | remaining binding | 99% |
| CCCS(=O)(=O)Nc1ccc(F)c(C(=O)c2c[nH]c3ncc(-c4ccc(Cl)cc4)cc23)c1F | enzyme activity, inhibitor | 1 µM | inhibition | < 10% |
